The values that follow come from article PMC2697266 (Nature, 2009).

The nature of series [1]: 15N NMR relaxation, rotational correlation time. The series is classed as physicochemical. The settings on record: 15N R2/R1 ratios, pH 7.0, 25°C; estimated. The method in brief: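 0.2-0.5 mM uniformly 15N-labeled JARID1A PHD3 (bacterial His6-SUMO fusion, cleaved, purified by Ni-NTA and gel filtration), free or with unlabeled H3 1-9 K4me3 peptide. R1 and R2 measured with standard pulse sequences at 25°C, 800 MHz with cryoprobe; correlation time estimated from R2/R1 ratios.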

The test system of series [2] is JARID1APHD1 (the first PHD finger of JARID1A). Kind of series: Biotinylated histone peptide pull-down, JARID1APHD1. The series is classed as binding, human. The conditions noted are these: 50mM Tris pH 7.5, 150mM NaCl; qualitative. Put shortly: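 Biotinylated histone peptides were bound to recombinant PHD protein and captured on avidin beads. Beads were washed extensively in 50mM Tris pH 7.5, 150mM NaCl (250mM for stringent washes), 0.05% NP-40, 0.3mg/ml BSA and 1mM DTT; bound protein was then assessed.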

“JARID1APHD3: C-terminal PHD finger of JARID1A (amino acids 1601-1660) (EESDDENAVCAAQNCQRPCKDKVDWVQCDGGCDEWFHQVCVGVSPEMAENEDYICINCAK; left off: GST, end not stated, kept)”: the rotational correlation time in series [1] is reported as 3.5 ns.

As to “H3K4me0: unmodified H3K4 histone peptide”, the “interaction with JARID1APHD1 in peptide pull-down” value in series [2] is given as “interacted”.
